Laboratory results reported in ChEMBL document CHEMBL1759875, “Synthesis and biological evaluation of 1-[2-cyano-3,12-dioxooleana-1,9(11)-dien-28-oyl]-4-ethynylimidazole. A novel and highly potent anti-inflammatory and cytoprotective agent” (Bioorg Med Chem Lett, 2011).
Activity calls are given as the source filed them. The rule behind the calls is not given here.

How the values were obtained:
[1] = Stability of the compound at 4 degC; format: physicochemical
[2] = test system: RAW264.7; experiment: Inhibition of NO production in INFgamma-stimulated mouse RAW264.7 cells measured after 24 hrs by Griess reaction method; format: functional, cell-based; conditions: RAW264.7, 24 h
In short: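 RAW 264.7 mouse macrophages were seeded at 30,000 cells/well in triplicate. The next day they were pre-treated for 2 h with DMSO or compound (0–200 nM), then stimulated with IFN-γ for 24 h. Medium NO was measured by Griess reagent and viability by WST-1. IC₅₀ came from suppression of IFN-γ-induced NO normalized to viability.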

[3] = target: T1, Heme oxygenase 1 (Mus musculus) (UniProt P14901); experiment: Induction of HO1 activity in mouse RAW264.7 cells at 30 to 100 nM after 16 hrs; format: cell-based
T1 sequence (whole entry): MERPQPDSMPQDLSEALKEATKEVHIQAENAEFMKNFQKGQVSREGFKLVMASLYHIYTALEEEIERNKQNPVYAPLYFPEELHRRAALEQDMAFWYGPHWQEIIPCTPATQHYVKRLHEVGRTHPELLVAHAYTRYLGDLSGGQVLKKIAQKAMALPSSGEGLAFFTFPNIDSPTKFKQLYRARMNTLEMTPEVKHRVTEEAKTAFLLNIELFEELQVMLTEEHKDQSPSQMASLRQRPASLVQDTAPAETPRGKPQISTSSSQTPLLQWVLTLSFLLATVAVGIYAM
In short: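 RAW 264.7 mouse macrophages were plated at 100,000 cells/well and treated the next day with DMSO or compound for 16 h (overnight). Cells were harvested in tricine sample buffer with b-ME. Lysates were run on SDS–PAGE and immunoblotted for HO-1, with GAPDH as the reference protein.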

[4] = target: NAD(P)H dehydrogenase [quinone] 1 (Mus musculus) (UniProt Q64669); experiment: Induction of NQO1 activity in mouse Hepa-1c1c7 cells assessed as concentration require to double the specific enzyme activity after 48 hrs; format: cell-based
In short: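 Hepa1c1c7 murine hepatoma cells were seeded at 10,000 cells/well and grown 24 h, then exposed to serial dilutions for 48 h. NQO1 specific enzyme activity was measured, and potency was taken as the concentration that doubles it (CD). Each concentration used eight replicate wells; SD was 5–10%.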

Chain of NAD(P)H dehydrogenase [quinone] 1 (Mus musculus) (Q64669 whole entry): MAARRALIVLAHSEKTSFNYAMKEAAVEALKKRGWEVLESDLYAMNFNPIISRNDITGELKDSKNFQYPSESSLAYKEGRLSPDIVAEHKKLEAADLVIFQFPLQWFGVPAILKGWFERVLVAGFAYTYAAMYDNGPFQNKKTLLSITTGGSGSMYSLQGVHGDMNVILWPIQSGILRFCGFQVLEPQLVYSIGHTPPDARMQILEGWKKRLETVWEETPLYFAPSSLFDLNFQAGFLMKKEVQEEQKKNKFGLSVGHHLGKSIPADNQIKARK

SMILES | Stability [1] [yr] | IC50 [2] [nM] | Activity [3] | CD [4] [nM]
CC#Cc1nc(C)cn1C(=O)[C@]12CCC(C)(C)C[C@H]1[C@H]1C(=O)C=C3[C@@]4(C)C=C(C#N)C(=O)C(C)(C)[C@@H]4CC[C@@]3(C)[C@]1(C)CC2 | 3 | 2 | Active | 0.4
C#Cc1nccn1C(=O)[C@]12CCC(C)(C)C[C@H]1[C@H]1C(=O)C=C3[C@@]4(C)C=C(C#N)C(=O)C(C)(C)[C@@H]4CC[C@@]3(C)[C@]1(C)CC2 | 3 | 2.3 | Active | 0.9
CC1(C)CC[C@]2(C(=O)n3ccnc3)CC[C@]3(C)[C@H](C(=O)C=C4[C@@]5(C)C=C(C#N)C(=O)C(C)(C)[C@@H]5CC[C@]43C)[C@@H]2C1 | 1 | 0.6 |  | 0.2
CC1(C)CC[C@]2(C(=O)n3cnc(C#Cc4ccccc4)c3)CC[C@]3(C)[C@H](C(=O)C=C4[C@@]5(C)C=C(C#N)C(=O)C(C)(C)[C@@H]5CC[C@]43C)[C@@H]2C1 |  | 7.8 |  | 
C#Cc1cn(C(=O)[C@]23CCC(C)(C)C[C@H]2[C@H]2C(=O)C=C4[C@@]5(C)C=C(C#N)C(=O)C(C)(C)[C@@H]5CC[C@@]4(C)[C@]2(C)CC3)cn1 | 3 | 1.4 | Active | 0.4
CC1(C)CC[C@]2(C(=O)n3ccnc3C#Cc3ccccc3)CC[C@]3(C)[C@H](C(=O)C=C4[C@@]5(C)C=C(C#N)C(=O)C(C)(C)[C@@H]5CC[C@]43C)[C@@H]2C1 | 3 | 4 | Active | 1.2
CC1(C)CC[C@]2(C(=O)O)CC[C@]3(C)[C@H](C(=O)C=C4[C@@]5(C)C=C(C#N)C(=O)C(C)(C)[C@@H]5CC[C@]43C)[C@@H]2C1 [BARDOXOLONE] |  | 11 |  | 3
